Reference: ChEMBL document CHEMBL1127826, “Inhibitors of acyl-CoA:cholesterol acyltransferase (ACAT). 7. Development of a series of substituted N-phenyl-N'-[(1-phenylcyclopentyl)methyl]ureas with enhanced hypocholesterolemic activity” (J Med Chem, 1994)

Columns and labels:
[1] = biological target: T1, Acyl-CoA:cholesterol acyltransferase (Oryctolagus cuniculus, UniProt Q95214); experiment: Tested for in vitro inhibition against Acyl coenzyme A:cholesterol acyltransferase of intestinal microsomes in cholesterol-fed rabbits; design: species or system Microsome
T1 sequence (Q95214 whole entry): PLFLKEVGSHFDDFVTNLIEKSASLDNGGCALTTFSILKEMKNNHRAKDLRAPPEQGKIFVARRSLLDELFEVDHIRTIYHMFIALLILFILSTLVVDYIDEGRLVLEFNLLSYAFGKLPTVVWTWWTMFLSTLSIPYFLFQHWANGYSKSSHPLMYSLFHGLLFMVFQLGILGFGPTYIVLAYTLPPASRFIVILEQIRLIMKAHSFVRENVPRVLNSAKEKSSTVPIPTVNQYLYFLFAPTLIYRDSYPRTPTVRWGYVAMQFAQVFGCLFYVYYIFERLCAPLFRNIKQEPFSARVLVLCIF
Outline: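 Microsomes were prepared from intestine of cholesterol-fed rabbits. ACAT activity was measured using [1-14C]oleoyl-CoA as substrate. Each determination was run in triplicate.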

[2] = Compound was evaluated for the distribution coefficient at pH 7.4; assay type: physicochemical; conditions: octanol/water
Rattus norvegicus [3] = experiment: Compound was evaluated in experiment 2 for Change in total cholesterol at 10 (mg/kg) dose; assay type: functional
Outline: (§1)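 Chronic model in male Sprague-Dawley rats (200-225 g). Rats were fed chow with peanut oil 5.5%, cholesterol 1.5% and cholic acid ad libitum for 2 weeks. Test article was given by gavage once daily (morning) in the second week, as a CMC/Tween aqueous suspension. Blood was taken by cardiac puncture under ether 24 h after the last dose. Plasma total, HDL and nonHDL cholesterol were measured with an Abbott VP analyzer using dextran sulfate precipitation, reported as mg/dL and % change from control. Controls were cholesterol-fed rats and rats switched to chow in week 2.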

Rattus norvegicus [4] = experiment: Compound was evaluated in experiment 2 for Change in total cholesterol at 3 (mg/kg) dose; assay type: functional; outline: as §1
Rattus norvegicus [5] = experiment: Compound was evaluated in experiment 2 for Change in total cholesterol at 30 (mg/kg) dose; assay type: functional; outline: as §1
Rattus norvegicus [6] = experiment: Compound was evaluated for the percentage change in total cholesterol in peanut oil (5.5%)-cholic acid (0.3%)-cholesterol (1.5%)-fed rat at 30 mg/kg; assay type: functional
Rattus norvegicus [7] = species: Rattus norvegicus; experiment: Percent change in total cholesterol in peanut oil (5.5%)-, cholic acid (0.3%)-, Cholesterol (1.5%)-fed rats after a single dose.; assay type: functional
Outline: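 Male Sprague-Dawley rats (200-225 g), n=5-7/group, given a single oral dose at 4 p.m. as a suspension in 1.5% CMC/0.2% Tween-20 in water (50 mg/kg); controls received vehicle alone. The rats then had free access to chow with peanut oil, cholesterol and cholic acid. At 8 a.m. next day they were bled by cardiac puncture under ether, and serum total cholesterol was measured as % change versus controls (unpaired two-tailed t-test).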

Rattus norvegicus [8] = experiment: Compound was evaluated in experiment 2 for Change in High density lipoproteins at 1 (mg/kg) dose; assay type: functional; outline: as §1
Rattus norvegicus [9] = experiment: Compound was evaluated in experiment 2 for Change in High density lipoproteins at 10 (mg/kg) dose; assay type: functional; outline: as §1
Rattus norvegicus [10] = experiment: Compound was evaluated in experiment 2 for Change in High density lipoproteins at 3 (mg/kg) dose; assay type: functional; outline: as §1
Rattus norvegicus [11] = experiment: Compound was evaluated in experiment 2 for Change in High density lipoproteins at 30 (mg/kg) dose; assay type: functional; outline: as §1
Rattus norvegicus [12] = experiment: Compound was evaluated in experiment 2 for change in non High density lipoprotein at the doses at 10 (mg/kg) dose; assay type: functional; outline: as §1
Rattus norvegicus [13] = experiment: Compound was evaluated in experiment 2 for change in non High density lipoprotein at the doses at 3 (mg/kg) dose; assay type: functional; outline: as §1
Rattus norvegicus [14] = experiment: Compound was evaluated in experiment 2 for change in non High density lipoprotein at the doses at 30 (mg/kg) dose; assay type: functional
Outline: (§2)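 Male Sprague-Dawley rats (200-225 g) were fed chow with peanut oil (5.5%), cholesterol (1.5%) and cholic acid (0.5%) ad libitum for 2 weeks. During week 2 they were gavaged daily each morning with compound in aqueous CMC/Tween suspension. Controls were fed the cholesterol diet for 2 weeks, or switched to chow for week 2. Rats were bled by cardiac puncture under ether 24 h post-dose. Plasma HDL-C was measured after dextran sulfate precipitation, along with nonHDL-C. Values are given in mg/dL and as % change from control.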

Rattus norvegicus [15] = experiment: Compound was evaluated in experiment 2 for High density lipoproteins at 1 (mg/kg) dose; assay type: functional; outline: as §1
Rattus norvegicus [16] = experiment: Compound was evaluated in experiment 2 for High density lipoproteins at 10 (mg/kg) dose; assay type: functional; outline: as §1
Rattus norvegicus [17] = experiment: Compound was evaluated in experiment 2 for High density lipoproteins at 3 (mg/kg) dose; assay type: functional; outline: as §1
Rattus norvegicus [18] = experiment: Compound was evaluated in experiment 2 for High density lipoproteins at 30 (mg/kg) dose; assay type: functional; outline: as §1
Rattus norvegicus [19] = experiment: Compound was evaluated in experiment 2 for Total cholesterol at 30 (mg/kg) dose; assay type: functional; outline: as §1
Rattus norvegicus [20] = experiment: Compound was evaluated in experiment 2 for non High density lipoproteins at 1 (mg/kg) dose; assay type: functional; outline: as §2
Rattus norvegicus [21] = experiment: Compound was evaluated in experiment 2 for non High density lipoproteins at 10 (mg/kg) dose; assay type: functional; outline: as §2
Rattus norvegicus [22] = experiment: Compound was evaluated in experiment 2 for non High density lipoproteins at 3 (mg/kg) dose; assay type: functional; outline: as §2
Rattus norvegicus [23] = experiment: Compound was evaluated in experiment 2 for non High density lipoproteins at 30 (mg/kg) dose; assay type: functional; outline: as §2
Rattus norvegicus [24] = experiment: Compound was evaluated in experiment 2 for Total cholesterol at 1 (mg/kg) dose; assay type: functional; outline: as §1
Rattus norvegicus [25] = experiment: Compound was evaluated in experiment 2 for Total cholesterol at 10 (mg/kg) dose; assay type: functional; outline: as §1
Rattus norvegicus [26] = experiment: Compound was evaluated in experiment 2 for Total cholesterol at 3 (mg/kg) dose; assay type: functional; outline: as §1

CC(C)c1cccc(C(C)C)c1NC(=O)NCC1(c2cccc(CN(C)C)c2)CCCC1
IC50 [1]: 63 nM
logD [2]: 4.8
Change TC (Rattus norvegicus [3]): -33%
Change TC (Rattus norvegicus [4]): -23%
Change TC (Rattus norvegicus [5]): -66%
Delta TC (Rattus norvegicus [6]): -55%
Delta TC (Rattus norvegicus [7]): -22%
Change HDL -C (Rattus norvegicus [8]): 8%
Change HDL -C (Rattus norvegicus [9]): 77%
Change HDL -C (Rattus norvegicus [10]): 31%
Change HDL -C (Rattus norvegicus [11]): 154%
Change non HDL-C (Rattus norvegicus [12]): -38%
Change non HDL-C (Rattus norvegicus [13]): -25%
Change non HDL-C (Rattus norvegicus [14]): -76%
HDL-C (Rattus norvegicus [15]): 14
HDL-C (Rattus norvegicus [16]): 23
HDL-C (Rattus norvegicus [17]): 17
HDL-C (Rattus norvegicus [18]): 33
TC (Rattus norvegicus [19]): 101
Non-HDL-C (Rattus norvegicus [20]): 278
Non-HDL-C (Rattus norvegicus [21]): 177
Non-HDL-C (Rattus norvegicus [22]): 212
Non-HDL-C (Rattus norvegicus [23]): 68
TC (Rattus norvegicus [24]): 292
TC (Rattus norvegicus [25]): 200
TC (Rattus norvegicus [26]): 229
